Data reported in BindingDB's records for doi:10.1021/ml1001807 (2011).

Legend:
[1] = target: Tyrosine-protein kinase JAK3 (Homo sapiens, UniProt P52333); assay: Inhibition of JAK3 by Caliper mobility shift assay
How it was run: (§1)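 Caliper mobility shift kinase assay with phosphorylation of a substrate; IC50 derived from two independent experiments.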

[2] = target: Tyrosine-protein kinase receptor UFO (Homo sapiens, UniProt P30530); assay: Inhibition of Axl by TR-FRET based LanthaScreen assay
How it was run: (§2)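 TR-FRET LanthaScreen kinase assay with phosphorylation of a substrate; FGFR3 used as the K651E mutant. IC50 derived from two independent experiments; for some compounds, ALK and cKIT values are averages ± SDs of three independent experiments.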

[3] = target: Proto-oncogene tyrosine-protein kinase receptor Ret (Homo sapiens, UniProt P07949); assay: Inhibition of RET by TR-FRET based LanthaScreen assay; how it was run: as §2
[4] = target: Rho-associated protein kinase 2 (Homo sapiens, UniProt O75116); assay: Inhibition of ROCK2 by Caliper mobility shift assay; how it was run: as §1
[5] = target: Tyrosine-protein kinase JAK1 (Homo sapiens, UniProt P23458); assay: Inhibition of JAK1 by TR-FRET based LanthaScreen assay
[6] = target: Fibroblast growth factor receptor 3 (Homo sapiens, UniProt P22607); assay: Inhibition of FGFR3 by TR-FRET based LanthaScreen assay; how it was run: as §2
[7] = target: Tyrosine-protein kinase JAK2 (Homo sapiens, UniProt O60674); assay: Inhibition of JAK2 by TR-FRET based LanthaScreen assay
Insulin receptor = Insulin receptor (Homo sapiens, UniProt P06213); assay: Inhibition of INSR by TR-FRET based LanthaScreen assay; how it was run: as §2
Aurora kinase A = Aurora kinase A (Homo sapiens, UniProt O14965); assay: Inhibition of Aurora A kinase by Caliper mobility shift assay; how it was run: as §1
[8] = target: Receptor tyrosine-protein kinase erbB-2 (Homo sapiens, UniProt P04626); assay: Inhibition of HER2 by TR-FRET based LanthaScreen assay; how it was run: as §2
[9] = target: Serine/threonine-protein kinase N2 (Homo sapiens, UniProt Q16513); assay: Inhibition of PKN2 by Caliper mobility shift assay; how it was run: as §1
[10] = target: ALK tyrosine kinase receptor (Homo sapiens, UniProt Q9UM73); assay: Inhibition of ALK by TR-FRET based LanthaScreen assay; how it was run: as §2
Ephrin type-A receptor 4 = Ephrin type-A receptor 4 (Homo sapiens, UniProt P54764); assay: Inhibition of EPHA4 by TR-FRET based LanthaScreen assay; how it was run: as §2
[11] = target: Mitogen-activated protein kinase 14 (Homo sapiens, UniProt Q16539); assay: Inhibition of p38alpha by Caliper mobility shift assay
How it was run: (§3)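 Caliper microfluidic mobility shift readout of substrate phosphorylation, run per the group's earlier kinase protocol. IC50 taken from two independent experiments.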

[12] = target: Serine/threonine-protein kinase N1 (Homo sapiens, UniProt Q16512); assay: Inhibition of PKN1 by Caliper mobility shift assay; how it was run: as §1
[13] = target: cAMP-dependent protein kinase catalytic subunit alpha (Homo sapiens, UniProt P17612); assay: Inhibition of PKAalpha by Caliper mobility shift assay
[14] = target: Hepatocyte growth factor receptor (Homo sapiens, UniProt P08581); assay: Inhibition of HGFR by TR-FRET based LanthaScreen assay
How it was run: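 LanthaScreen TR-FRET kinase format, run per the group's earlier protocol. IC50 from two independent experiments; for some compounds, PDGFRα and VEGFR2 values are means ± SD of three independent runs. The FGFR3 used was the K651E mutant.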

[15] = target: Glycogen synthase kinase-3 beta (Homo sapiens, UniProt P49841); assay: Inhibition of GSK3-beta by TR-FRET based LanthaScreen assay; how it was run: as §2
Ephrin type-B receptor 4 = Ephrin type-B receptor 4 (Homo sapiens, UniProt P54760); assay: Inhibition of EPHB4 by TR-FRET based LanthaScreen assay; how it was run: as §2
[16] = target: Insulin-like growth factor 1 receptor (Homo sapiens, UniProt P08069); assay: Inhibition of IGF1R by TR-FRET based LanthaScreen assay; how it was run: as §2
[17] = target: Cyclin-dependent kinase 2 (Homo sapiens, UniProt P24941); assay: Inhibition of CDK2A by Caliper mobility shift assay; how it was run: as §3
[18] = target: 3-phosphoinositide-dependent protein kinase 1 (Homo sapiens) (UniProt O15530); assay: Inhibition of PDK1 by Caliper mobility shift assay
[19] = target: Tyrosine-protein kinase ZAP-70 (Homo sapiens, UniProt P43403); assay: Inhibition of ZAP70 by TR-FRET based LanthaScreen assay; how it was run: as §2
Sequence of Tyrosine-protein kinase ZAP-70 (P43403 whole entry): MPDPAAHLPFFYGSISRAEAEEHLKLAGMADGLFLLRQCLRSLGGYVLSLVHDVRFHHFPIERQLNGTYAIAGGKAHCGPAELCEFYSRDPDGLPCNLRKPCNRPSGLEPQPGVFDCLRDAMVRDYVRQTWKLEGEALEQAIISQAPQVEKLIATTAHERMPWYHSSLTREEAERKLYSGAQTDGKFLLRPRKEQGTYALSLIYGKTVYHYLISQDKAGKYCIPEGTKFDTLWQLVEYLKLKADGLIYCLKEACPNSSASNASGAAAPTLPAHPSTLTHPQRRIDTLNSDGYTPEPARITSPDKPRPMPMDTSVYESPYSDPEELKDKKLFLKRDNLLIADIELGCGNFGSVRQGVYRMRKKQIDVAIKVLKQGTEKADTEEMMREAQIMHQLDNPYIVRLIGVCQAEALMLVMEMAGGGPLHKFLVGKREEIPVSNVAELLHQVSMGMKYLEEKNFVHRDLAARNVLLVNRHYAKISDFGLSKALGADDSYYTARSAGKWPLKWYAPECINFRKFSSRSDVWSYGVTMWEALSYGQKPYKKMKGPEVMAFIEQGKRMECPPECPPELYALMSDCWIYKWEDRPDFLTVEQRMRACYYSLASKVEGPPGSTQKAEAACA

Sequence of Tyrosine-protein kinase JAK3 (P52333 whole entry): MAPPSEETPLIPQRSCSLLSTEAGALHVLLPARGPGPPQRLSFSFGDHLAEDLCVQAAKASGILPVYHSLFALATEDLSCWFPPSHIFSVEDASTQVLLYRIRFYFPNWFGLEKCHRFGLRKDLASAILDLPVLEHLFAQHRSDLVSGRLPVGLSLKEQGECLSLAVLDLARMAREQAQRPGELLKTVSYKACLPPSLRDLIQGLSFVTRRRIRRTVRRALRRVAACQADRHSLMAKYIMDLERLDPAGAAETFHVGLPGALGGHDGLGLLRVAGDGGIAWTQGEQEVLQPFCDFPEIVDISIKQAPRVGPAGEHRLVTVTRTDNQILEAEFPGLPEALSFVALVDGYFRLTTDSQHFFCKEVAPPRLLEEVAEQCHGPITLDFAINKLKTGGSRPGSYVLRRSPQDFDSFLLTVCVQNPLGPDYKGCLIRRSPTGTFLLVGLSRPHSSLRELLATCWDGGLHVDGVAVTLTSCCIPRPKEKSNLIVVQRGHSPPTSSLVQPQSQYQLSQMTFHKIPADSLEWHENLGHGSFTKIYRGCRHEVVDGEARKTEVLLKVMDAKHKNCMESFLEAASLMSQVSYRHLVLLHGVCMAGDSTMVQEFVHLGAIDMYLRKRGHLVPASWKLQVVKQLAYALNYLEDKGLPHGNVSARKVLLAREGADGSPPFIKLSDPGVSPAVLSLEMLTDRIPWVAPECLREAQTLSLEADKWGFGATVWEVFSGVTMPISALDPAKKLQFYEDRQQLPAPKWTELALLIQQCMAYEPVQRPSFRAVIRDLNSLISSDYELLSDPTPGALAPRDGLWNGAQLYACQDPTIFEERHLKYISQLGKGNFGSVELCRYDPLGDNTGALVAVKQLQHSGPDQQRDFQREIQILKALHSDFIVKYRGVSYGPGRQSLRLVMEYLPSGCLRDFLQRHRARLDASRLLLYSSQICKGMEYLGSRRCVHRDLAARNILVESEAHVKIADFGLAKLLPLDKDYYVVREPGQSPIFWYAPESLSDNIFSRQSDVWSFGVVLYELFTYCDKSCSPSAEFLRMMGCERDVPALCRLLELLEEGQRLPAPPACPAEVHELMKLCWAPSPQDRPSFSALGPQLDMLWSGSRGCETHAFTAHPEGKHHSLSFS
Sequence of Insulin receptor (P06213 28-758 limits assumed): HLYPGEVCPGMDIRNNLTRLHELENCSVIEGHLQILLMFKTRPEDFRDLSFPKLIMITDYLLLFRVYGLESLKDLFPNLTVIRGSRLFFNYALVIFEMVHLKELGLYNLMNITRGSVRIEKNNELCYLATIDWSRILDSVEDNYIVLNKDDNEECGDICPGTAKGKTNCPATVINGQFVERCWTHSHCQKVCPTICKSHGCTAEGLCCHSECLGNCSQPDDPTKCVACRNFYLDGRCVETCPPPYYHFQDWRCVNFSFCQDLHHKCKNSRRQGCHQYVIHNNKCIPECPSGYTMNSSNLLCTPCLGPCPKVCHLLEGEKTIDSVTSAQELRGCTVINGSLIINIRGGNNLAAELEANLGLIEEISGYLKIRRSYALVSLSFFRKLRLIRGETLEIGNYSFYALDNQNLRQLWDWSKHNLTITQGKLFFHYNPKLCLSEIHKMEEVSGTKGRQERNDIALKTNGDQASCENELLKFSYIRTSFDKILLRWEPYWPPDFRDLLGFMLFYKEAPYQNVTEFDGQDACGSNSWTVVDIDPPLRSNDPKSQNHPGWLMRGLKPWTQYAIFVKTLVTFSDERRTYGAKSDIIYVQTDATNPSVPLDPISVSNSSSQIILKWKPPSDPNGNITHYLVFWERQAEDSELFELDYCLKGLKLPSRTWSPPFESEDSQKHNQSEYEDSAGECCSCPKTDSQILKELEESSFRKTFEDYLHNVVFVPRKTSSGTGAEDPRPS
Sequence of Insulin receptor (P06213 763-1382 limits assumed): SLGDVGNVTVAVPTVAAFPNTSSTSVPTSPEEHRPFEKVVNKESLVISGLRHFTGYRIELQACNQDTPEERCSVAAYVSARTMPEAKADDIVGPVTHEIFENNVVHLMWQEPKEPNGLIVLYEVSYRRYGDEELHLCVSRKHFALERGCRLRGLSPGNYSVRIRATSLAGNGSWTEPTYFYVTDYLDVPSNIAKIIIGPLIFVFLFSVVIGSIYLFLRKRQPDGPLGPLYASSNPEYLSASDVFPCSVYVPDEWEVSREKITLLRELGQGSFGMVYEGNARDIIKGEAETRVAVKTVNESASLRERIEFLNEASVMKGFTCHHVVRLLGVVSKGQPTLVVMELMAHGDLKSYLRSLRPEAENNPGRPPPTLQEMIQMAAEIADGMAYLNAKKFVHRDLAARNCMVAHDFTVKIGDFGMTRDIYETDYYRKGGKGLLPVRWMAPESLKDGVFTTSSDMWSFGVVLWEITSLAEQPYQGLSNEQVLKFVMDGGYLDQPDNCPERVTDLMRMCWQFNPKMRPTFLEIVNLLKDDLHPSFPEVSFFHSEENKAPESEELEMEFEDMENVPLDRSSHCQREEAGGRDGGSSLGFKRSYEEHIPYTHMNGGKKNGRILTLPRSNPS
Sequence of Aurora kinase A (O14965 whole entry): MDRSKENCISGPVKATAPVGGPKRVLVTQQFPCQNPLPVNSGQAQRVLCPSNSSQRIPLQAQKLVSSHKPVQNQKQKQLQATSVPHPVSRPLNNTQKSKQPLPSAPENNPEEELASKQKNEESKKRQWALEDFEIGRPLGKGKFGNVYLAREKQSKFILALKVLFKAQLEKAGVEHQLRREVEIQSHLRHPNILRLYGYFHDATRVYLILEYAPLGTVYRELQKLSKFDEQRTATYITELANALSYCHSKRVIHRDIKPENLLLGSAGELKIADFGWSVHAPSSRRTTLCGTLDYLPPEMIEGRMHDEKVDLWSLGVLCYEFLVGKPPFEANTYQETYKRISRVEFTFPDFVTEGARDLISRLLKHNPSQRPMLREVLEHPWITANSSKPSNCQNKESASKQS
Sequence of Rho-associated protein kinase 2 (O75116 whole entry): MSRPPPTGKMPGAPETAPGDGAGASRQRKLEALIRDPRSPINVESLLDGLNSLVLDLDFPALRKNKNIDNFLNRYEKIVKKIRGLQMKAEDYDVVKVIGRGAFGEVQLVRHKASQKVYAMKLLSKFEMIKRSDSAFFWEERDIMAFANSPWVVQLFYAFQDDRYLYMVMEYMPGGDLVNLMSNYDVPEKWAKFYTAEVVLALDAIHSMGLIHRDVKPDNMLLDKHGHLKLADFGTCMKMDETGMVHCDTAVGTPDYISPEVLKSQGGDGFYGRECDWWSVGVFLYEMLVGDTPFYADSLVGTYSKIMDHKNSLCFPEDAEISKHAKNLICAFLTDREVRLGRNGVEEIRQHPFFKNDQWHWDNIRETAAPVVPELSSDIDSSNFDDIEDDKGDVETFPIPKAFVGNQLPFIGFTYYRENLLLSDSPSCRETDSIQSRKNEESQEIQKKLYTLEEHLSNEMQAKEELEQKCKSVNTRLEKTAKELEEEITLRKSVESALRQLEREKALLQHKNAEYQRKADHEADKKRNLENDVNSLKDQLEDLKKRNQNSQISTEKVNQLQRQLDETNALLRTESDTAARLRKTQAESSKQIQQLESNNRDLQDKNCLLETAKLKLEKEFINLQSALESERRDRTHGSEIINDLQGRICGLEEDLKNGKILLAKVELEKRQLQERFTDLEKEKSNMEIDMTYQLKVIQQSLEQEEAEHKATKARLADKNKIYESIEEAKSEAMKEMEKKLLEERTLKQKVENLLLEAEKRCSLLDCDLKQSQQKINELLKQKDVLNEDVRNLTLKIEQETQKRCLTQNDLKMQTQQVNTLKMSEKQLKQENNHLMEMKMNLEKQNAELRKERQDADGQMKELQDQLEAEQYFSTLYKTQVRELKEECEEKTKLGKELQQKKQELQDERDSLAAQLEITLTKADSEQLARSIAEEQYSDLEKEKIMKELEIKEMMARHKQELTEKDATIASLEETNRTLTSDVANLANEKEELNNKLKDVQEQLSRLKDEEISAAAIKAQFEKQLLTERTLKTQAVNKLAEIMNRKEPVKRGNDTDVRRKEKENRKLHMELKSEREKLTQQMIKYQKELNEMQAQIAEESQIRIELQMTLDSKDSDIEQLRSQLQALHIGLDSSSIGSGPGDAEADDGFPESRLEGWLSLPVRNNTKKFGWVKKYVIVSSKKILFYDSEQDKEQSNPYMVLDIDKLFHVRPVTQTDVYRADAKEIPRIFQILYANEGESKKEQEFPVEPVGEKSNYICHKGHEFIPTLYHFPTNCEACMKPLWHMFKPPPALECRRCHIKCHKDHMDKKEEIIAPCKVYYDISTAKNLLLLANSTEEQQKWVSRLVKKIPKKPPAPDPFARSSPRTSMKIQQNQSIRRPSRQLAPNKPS

How did the IC50 [1] turn out when COc1cc(O)c2c(c1)CCCC(=O)C(=O)C(O)CCC[C@H](C)OC2=O (stereo partly drawn) [L-783277] was run?
The IC50 was greater than 10 µM.

What about the IC50 [2] of the same compound?
Its IC50 is greater than 10 µM.

What about the IC50 [3] of the same compound?
Its IC50 is greater than 10 µM.

And the IC50 [4]?
The IC50 was greater than 10 µM.

And the IC50 [5]?
Its IC50 is greater than 10 µM.

What about the IC50 [6] of the same compound?
The IC50 was greater than 10 µM.

And the IC50 [7]?
Its IC50 is greater than 10 µM.

And the IC50 (Insulin receptor)?
The IC50 was greater than 10 µM.

And the IC50 (Aurora kinase A)?
The IC50 was greater than 10 µM.

And the IC50 [8]?
The IC50 was greater than 10 µM.

What about the IC50 [9] of the same compound?
Its IC50 is greater than 10 µM.

And the IC50 [10]?
The IC50 was 0.763 µM.

And the IC50 (Ephrin type-A receptor 4)?
The IC50 was greater than 10 µM.

What about the IC50 [11] of the same compound?
Its IC50 is greater than 10 µM.

And the IC50 [12]?
The IC50 was greater than 10 µM.

What about the IC50 [13] of the same compound?
Its IC50 is greater than 10 µM.

And the IC50 [14]?
The IC50 was greater than 10 µM.

And the IC50 [15]?
Its IC50 is greater than 10 µM.

What about the IC50 (Ephrin type-B receptor 4) of the same compound?
Its IC50 is greater than 10 µM.

And the IC50 [16]?
Its IC50 is greater than 10 µM.

And the IC50 [17]?
Its IC50 is greater than 10 µM.

What about the IC50 [18] of the same compound?
The IC50 was greater than 10 µM.

What about the IC50 [19] of the same compound?
The IC50 was greater than 10 µM.
